Experimental data from PubChem BioAssay.
Values without a mark were called inactive.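 The calls were made as follows, unless noted: active = viability at or below 30% in both replicate assays; inconclusive = viability at or below 30% in just one of the two assays; inactive = the rest.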

Test: reduced viability of SK-BR-3 breast cancer cells – cell-based, 24 h, human, pilot screen (AID 572;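 active = viability at or below 10% of carrier control in both of two separate runs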;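 also: compound exposure lasted between 18 and 24 h rather than exactly 24 h; 100% = carrier-treated control wells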)
Settings: SK-BR-3 viability, CellTiter-Glo luminescence, at 10 µM, active compounds read low

| Compound | viability [%] |
| --- | --- |
| O=S(=O)(Nc1ccc(Cc2ccncc2)cc1)N1CCCC1 | 88 |
| CCn1c(=O)cc(OCC(=O)NCCCN2CC(C)CC(C)C2)c2ccccc21 (stereo not given) | 101 |
| Nn1c(SCC(=O)Nc2ccc3c(c2)OCO3)nnc1C1CC1 | 102 |
| CCOP(=O)(c1ccc(N(C)C)cc1)C(O)c1ccccc1OC (stereo not given) | 86 |
| COc1ccc(C(=O)N2CCSC2=S)cc1OC | 97.5 |
| O=c1c2nnn(Cc3ccccc3)c2ncn1-c1ccccc1 | 103 |
| CCOc1ccc(NC(=O)CN(C)S(=O)(=O)c2cccs2)cc1 | 104 |
| O=c1[nH]c(SCc2cc(=O)n3ccccc3n2)nc2c1CCC2 | 101 |
| Cc1ccc(O)c(NC(=O)COc2cc(C)ccc2C)c1 | 93.5 |
| N#Cc1cc2sc3nnc(-c4ccncc4)n3c2cc1C#N | 112 |
| CCOc1cc(C2c3c(n[nH]c3C)C(=O)N2c2ccc(Br)cc2)ccc1O (stereo not given) | 102 |
| Cc1cc(NC(=O)CSc2ccc(Cl)cc2)no1 | 88.5 |
| CC(C)[C@H](NC(=O)NC1CCCC1)C(=O)O | 103 |
| CCOC(=O)c1[nH]c2ccc(OC)cc2c1NC(=O)CCN1CCC(C)CC1 | 101 |
| CCc1nc(C)c(-c2ccccc2)c(=O)[nH]1 | 102 |
| CN(C)c1ccc(NC(=O)CSCc2nc3c(nnn3Cc3ccc(F)cc3)c(=O)[nH]2)cc1 | 89.5 |
| COc1ccc(C2CC(=O)c3cnc(NC(=O)c4ccccc4OC)nc3C2)c(OC)c1 (stereo not given) | 97.5 |
| Cc1cnc(NC(=O)CSc2nc3ccccc3c(=O)[nH]2)s1 | 89.5 |
| CCCOc1ccc(OCCSc2ncccn2)cc1 | 97 |
| Cc1nnc(C)c2c(C)n(-c3ccc(Br)cc3)c(C)c12 | 110 |

| Compound | viability [%] |
| --- | --- |
| COC(=O)c1cc(O)c(OCc2ccccc2)c(O)c1 | 88 |
| O=C(c1ccc(Br)o1)N(c1ccc(Br)cc1)C1C=CS(=O)(=O)C1 (stereo not given) | 89 |
| Cc1nn(-c2ccccc2)c(C)c1C(=O)OCC(=O)c1c(N)n(CC(C)C)c(=O)n(C)c1=O | 104 |
| CC(=O)N1CCc2cc(S(=O)(=O)NC(C(=O)NCc3ccccc3)C(C)C)ccc21 (stereo not given) | 97 |
| N#CC1=C(N)Oc2n[nH]c(-c3cccs3)c2C1c1cccs1 (stereo not given) | 96.5 |
| Cc1cc(C(=O)CN2C(=O)c3ccccc3C2=O)c(C)n1Cc1cccs1 | 122 |
| CCc1nnc(NC(=O)C2CCCN2S(=O)(=O)c2ccc(C)cc2)s1 (stereo not given) | 91.5 |
| COC(=O)C1=C(C)C(c2cccs2)NC(=O)N1C (stereo not given) | 92.5 |
| CCOC(=O)CSc1nnc([C@H](C)NC(=O)OC(C)(C)C)o1 | 104 |
| O=C1CC(N2CCN(c3ccc(Cl)c(Cl)c3)CC2)C(=O)N1 (stereo not given) | 67.5 |
| CCC(C)(C)n1nnnc1C(c1ccncc1)N1CCN(c2cccc(OC)c2)CC1 (stereo not given) | 77.5 |
| COc1cccc(C(=O)OCn2nnc3ccccc3c2=O)c1 | 88 |
| O=C(O)CCc1ccc(-c2ccc(F)cc2)n1CC(=O)O | 94.5 |
| COC(=O)c1ccccc1S(=O)(=O)N(CCCO)Cc1cc2c(C)ccc(C)c2[nH]c1=O | 84.5 |
| COC(=O)c1ccc(-c2ccc(CNCC(O)c3ccccc3)o2)cc1 (stereo not given) | 111 |
| COC(=O)Nc1ccc(S(=O)(=O)N2CCN(c3ccc(F)cc3)CC2)cc1 | 96.5 |
| O=C(Nc1ccc(O)cc1)C1CCCN1S(=O)(=O)c1ccc(F)cc1 (stereo not given) | 97.5 |
| CCc1ccc(C=NC23CN4CN(CN(C4)C2)C3)s1 | 108 |
| Cc1nnc(SCC(=O)N2c3ccccc3CC2C)s1 (stereo not given) | 105 |
| COc1ccccc1S(=O)(=O)n1cc(Cc2ccccc2)c(N)n1 | 96.5 |

Test: HUVEC growth inhibition – cell-based, human, primary screen (AID 575);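 also: 100% = median of untreated cell wells with 0.1% DMSO on each plate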
Settings: HUVEC proliferation, CellTiter-Glo luminescence, 72 h; at 10 µM; active compounds read low
Method in brief: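 Test system: primary human umbilical vein endothelial cells; medium: endothelial basal medium with 2% FBS plus growth supplements; dosing: 10 µM compound only; times: 72 h treatment at 37 °C; signal: CTG luminescence; read-out: % viability relative to median vehicle-well signal on each plate; control set: vehicle and MePR control wells; plate: 384-well, collagen-coated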

| Compound | viability [%] |
| --- | --- |
| O=S(=O)(Nc1ccc(Cc2ccncc2)cc1)N1CCCC1 | 104 |
| CCn1c(=O)cc(OCC(=O)NCCCN2CC(C)CC(C)C2)c2ccccc21 (stereo not given) | 81.3 |
| Nn1c(SCC(=O)Nc2ccc3c(c2)OCO3)nnc1C1CC1 | 105 |
| CCOP(=O)(c1ccc(N(C)C)cc1)C(O)c1ccccc1OC (stereo not given) | 115 |
| COc1ccc(C(=O)N2CCSC2=S)cc1OC | 89.4 |
| O=c1c2nnn(Cc3ccccc3)c2ncn1-c1ccccc1 | 111 |
| CCOc1ccc(NC(=O)CN(C)S(=O)(=O)c2cccs2)cc1 | 101 |
| O=c1[nH]c(SCc2cc(=O)n3ccccc3n2)nc2c1CCC2 | 74.7 |
| Cc1ccc(O)c(NC(=O)COc2cc(C)ccc2C)c1 | 77.7 |
| N#Cc1cc2sc3nnc(-c4ccncc4)n3c2cc1C#N | 37.8 |
| CCOc1cc(C2c3c(n[nH]c3C)C(=O)N2c2ccc(Br)cc2)ccc1O (stereo not given) | 53.1 |
| Cc1cc(NC(=O)CSc2ccc(Cl)cc2)no1 | 91.3 |
| CC(C)[C@H](NC(=O)NC1CCCC1)C(=O)O | 87.9 |
| CCOC(=O)c1[nH]c2ccc(OC)cc2c1NC(=O)CCN1CCC(C)CC1 | 94.1 |
| CCc1nc(C)c(-c2ccccc2)c(=O)[nH]1 | 81.8 |
| CN(C)c1ccc(NC(=O)CSCc2nc3c(nnn3Cc3ccc(F)cc3)c(=O)[nH]2)cc1 | 110 |
| COc1ccc(C2CC(=O)c3cnc(NC(=O)c4ccccc4OC)nc3C2)c(OC)c1 (stereo not given) | 75.1 |
| Cc1cnc(NC(=O)CSc2nc3ccccc3c(=O)[nH]2)s1 | 76.5 |
| CCCOc1ccc(OCCSc2ncccn2)cc1 | 99.6 |
| Cc1nnc(C)c2c(C)n(-c3ccc(Br)cc3)c(C)c12 | 92.3 |

| Compound | viability [%] |
| --- | --- |
| COC(=O)c1cc(O)c(OCc2ccccc2)c(O)c1 | 114 |
| O=C(c1ccc(Br)o1)N(c1ccc(Br)cc1)C1C=CS(=O)(=O)C1 (stereo not given) | 80 |
| Cc1nn(-c2ccccc2)c(C)c1C(=O)OCC(=O)c1c(N)n(CC(C)C)c(=O)n(C)c1=O | 64.3 |
| CC(=O)N1CCc2cc(S(=O)(=O)NC(C(=O)NCc3ccccc3)C(C)C)ccc21 (stereo not given) | 94.6 |
| N#CC1=C(N)Oc2n[nH]c(-c3cccs3)c2C1c1cccs1 (stereo not given) | 81.4 |
| Cc1cc(C(=O)CN2C(=O)c3ccccc3C2=O)c(C)n1Cc1cccs1 | 111 |
| CCc1nnc(NC(=O)C2CCCN2S(=O)(=O)c2ccc(C)cc2)s1 (stereo not given) | 117 |
| COC(=O)C1=C(C)C(c2cccs2)NC(=O)N1C (stereo not given) | 102 |
| CCOC(=O)CSc1nnc([C@H](C)NC(=O)OC(C)(C)C)o1 | 107 |
| O=C1CC(N2CCN(c3ccc(Cl)c(Cl)c3)CC2)C(=O)N1 (stereo not given) | 76.5 |
| CCC(C)(C)n1nnnc1C(c1ccncc1)N1CCN(c2cccc(OC)c2)CC1 (stereo not given) | 91.9 |
| COc1cccc(C(=O)OCn2nnc3ccccc3c2=O)c1 | 108 |
| O=C(O)CCc1ccc(-c2ccc(F)cc2)n1CC(=O)O | 106 |
| COC(=O)c1ccccc1S(=O)(=O)N(CCCO)Cc1cc2c(C)ccc(C)c2[nH]c1=O | 75.3 |
| COC(=O)c1ccc(-c2ccc(CNCC(O)c3ccccc3)o2)cc1 (stereo not given) | 88.8 |
| COC(=O)Nc1ccc(S(=O)(=O)N2CCN(c3ccc(F)cc3)CC2)cc1 | 86.9 |
| O=C(Nc1ccc(O)cc1)C1CCCN1S(=O)(=O)c1ccc(F)cc1 (stereo not given) | 91.6 |
| CCc1ccc(C=NC23CN4CN(CN(C4)C2)C3)s1 | 95.2 |
| Cc1nnc(SCC(=O)N2c3ccccc3CC2C)s1 (stereo not given) | 99.3 |
| COc1ccccc1S(=O)(=O)n1cc(Cc2ccccc2)c(N)n1 | 96.4 |
